These results are taken from ChEMBL document CHEMBL1949555, “Piperazine-2,3-dicarboxylic acid derivatives as dual antagonists of NMDA and GluK1-containing kainate receptors” (J Med Chem, 2012).

Activity calls are given as the source filed them.

Series [1] concerns the target Glutamate receptor ionotropic, kainate 2 (Homo sapiens, UniProt Q13002). Nature of the series: Antagonist activity at human recombinant GluK2 receptor expressed in human HEK293 cells assessed as inhibition of glutamate-stimulated calcium influx by fluorescence assay. The format is functional, cell-based. The gist of the method:
(§1)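 HEK293 lines stably expressing homomeric human GluK1(Q) or GluK2(Q), passaged no more than 20 times. Ca2+ influx is read as fluorescence, with concanavalin A present. Test compound is added in a first run, then L-glutamate plus antagonist in a second run (final glutamate 30 μM for GluK1, 10 μM for GluK2). IC50 values are converted to KB. Means ± s.e.m.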

In series [2] the target is Glutamate receptor ionotropic, kainate 1 (Homo sapiens, UniProt P39086). As to the kind of experiment: Antagonist activity at human recombinant GluK1 receptor expressed in human HEK293 cells assessed as inhibition of glutamate-stimulated calcium influx by fluorescence assay. It is filed as functional, cell-based. The gist of the method:
as §1

Series [3] deals with Glutamate NMDA receptor; Grin1/Grin2b (Rattus norvegicus, UniProt P35439+Q00960). As to the kind of experiment: Antagonist activity rat recombinant GluN1/GluN2B receptor expressed in Xenopus laevis oocytes assessed as inhibition of glutamate-induced response by two-electrode voltage-clamp electrophysiology assay. It is filed as functional, cell-based, Oocyte. The settings on record: read-out: Ki(app). Put shortly: (§2)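 Two-electrode voltage clamp of oocytes expressing rat GluN1a with the given GluN2 subunit, held at −60 mV in buffer of 116 mM NaCl, 2 mM KCl, 0.3 mM BaCl2, 5 mM HEPES, pH 7.4. Response is the steady plateau to bath-applied 10 μM L-glutamate plus 10 μM glycine. IC50 converted to apparent Ki via Ki = IC50/(1 + [agonist]/EC50). Means ± s.e.m.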
(In general: In two-electrode clamp one electrode senses voltage and the other passes current.)

Series [4] deals with Glutamate NMDA receptor; Grin1/Grin2a (Rattus norvegicus, UniProt P35439+Q00959). Nature of the series: Antagonist activity at rat recombinant GluN1/GluN2A receptor expressed in Xenopus laevis oocytes assessed as inhibition of glutamate-induced response by two-electrode voltage-clamp electrophysiology assay. It is filed as functional, cell-based, Oocyte. The settings on record: read-out: Ki(app).

Series [5] deals with Glutamate NMDA receptor; Grin1/Grin2c (Rattus norvegicus, UniProt P35439+Q00961). As to the kind of experiment: Antagonist activity rat recombinant GluN1/GluN2C receptor expressed in Xenopus laevis oocytes assessed as inhibition of glutamate-induced response by two-electrode voltage-clamp electrophysiology assay. The settings on record: read-out: Ki(app). The format is functional, cell-based, Oocyte. The gist of the method: as §2

Series [6] concerns the target Ionotropic glutamate receptor NMDA 1/2D (Rattus norvegicus, UniProt P35439+Q62645). Nature of the series: Antagonist activity rat recombinant GluN1/GluN2D receptor expressed in Xenopus laevis oocytes assessed as inhibition of glutamate-induced response by two-electrode voltage-clamp electrophysiology assay. The format is functional, cell-based, Oocyte. Conditions: read-out: Ki(app).

Series [7] can be described thus: Solubility of the compound in water at >100 uM. It is filed as physicochemical. The settings on record: buffer.
Series [8] has as its target Glutamate NMDA receptor; Grin1/Grin2c (Rattus norvegicus) (UniProt P35439+Q00961). Nature of the series: Antagonist activity rat recombinant GluN1/GluN2C receptor expressed in Xenopus laevis oocytes assessed as inhibition of glutamate-induced response at 100 uM by two-electrode voltage-clamp electrophysiology assay. It is filed as functional, cell-based. Conditions: Oocyte. The gist of the method:
(§3)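 Rat GluN1a co-expressed with GluN2A, 2B, 2C or 2D in Xenopus oocytes. Two-electrode voltage clamp at −60 mV in buffer of 116 mM NaCl, 2 mM KCl, 0.3 mM BaCl2, 5 mM HEPES, pH 7.4. Response is the steady plateau evoked by bath-applied 10 μM L-glutamate plus 10 μM glycine. Read-out is percent antagonism by 100 μM test compound.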

Series [9] deals with Glutamate NMDA receptor; Grin1/Grin2b (Rattus norvegicus) (UniProt P35439+Q00960). Nature of the series: Antagonist activity rat recombinant GluN1/GluN2B receptor expressed in Xenopus laevis oocytes assessed as inhibition of glutamate-induced response at 100 uM by two-electrode voltage-clamp electrophysiology assay. It is filed as functional, cell-based. Conditions: Oocyte. Put shortly:
as §3

The species named for series [10] is Rattus norvegicus. As to the kind of experiment: Selectivity ratio of IC50 for rat GluK3 receptor to IC50 for rat GluK1 receptor. The gist of the method: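 IC50 ratio from whole-cell patch clamp on HEK293 cells stably expressing homomeric GluK1 or GluK3, voltage clamped at −70 mV, 20°C. Glutamate is applied fast through a theta tube. Antagonist is applied about 2 min or until the response is stable, at five concentrations per cell, giving a dose-response curve for each cell.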

Series [11] has as its system HEK293. As to the kind of experiment: Displacement of [3H]-Kainate from […] rat GluK3 A660S mutant transfected in human HEK293 cells at 1 mM by immunoblot analysis. It is filed as cell-based.
The subject of series [12] is Rattus norvegicus. As to the kind of experiment: Antinociceptive activity in Wistar rat nerve injury model assessed as increased thermal withdrawal latency at 30 mg/kg, ip. The format is functional, organism-based. The arrangement: dose 30 mg/kg. Put shortly: (§4)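 Male Wistar rats (~250 g) with partial saphenous nerve ligation injury, tested on day 7 after injury and also before injury. Drug at 30 mg/kg or vehicle is given i.p. (n=5/group), with testing starting 15 min later. Mechanical threshold is taken from von Frey stimulus:response curves on both hindpaws (5 applications per hair). Thermal latency to radiant heat is the mean of 3 trials per hindpaw. Analysis by two-way ANOVA.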

Series [13] concerns the target Glutamate receptor ionotropic, kainate 3 (Rattus norvegicus) (UniProt P42264). Nature of the series: Displacement of [3H]-Kainate from wild type rat GluK3 receptor transfected in human HEK293 cells at 100 uM by immunoblot analysis. It is filed as cell-based. For orientation: Displacement assays read how much labelled ligand stays bound in the presence of the test substance.

In series [14] the test system is HEK293. As to the kind of experiment: Displacement of [3H]-Kainate from […] rat GluK3 A660S mutant transfected in human HEK293 cells at 300 uM by immunoblot analysis. The format is cell-based.
The target of series [15] is Glutamate receptor ionotropic, kainate 3 (Rattus norvegicus) (UniProt P42264). As to the kind of experiment: Displacement of [3H]-Kainate from wild type rat GluK3 receptor transfected in human HEK293 cells at 1 mM by immunoblot analysis. The format is cell-based.
Series [16] addresses Glutamate receptor ionotropic, kainate 3 (Homo sapiens, UniProt Q13003). Nature of the series: Antagonist activity at human recombinant GluK3 receptor expressed in human HEK293 cells assessed as inhibition of glutamate-stimulated calcium influx by fluorescence assay. The format is functional, cell-based.
The species entered for series [17] is Rattus norvegicus. Nature of the series: Antagonist activity at AMPA receptor in CA3 region of rat hippocampus assessed as change in AMPA-mediated field excitatory postsynaptic potential at 100 uM. The format is functional, tissue-based. Put shortly: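 Field EPSPs recorded from transverse rat hippocampal slices (400 μm), CA3 mossy fiber synapses. Compound 100 μM perfused 30 min. fEPSPs averaged every 2 min; slope between 20 and 80% of maximum measured and expressed as % of control slope. Mean ± s.e.m., n=4.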

Series [18] concerns Rattus norvegicus. Nature of the series: Antinociceptive activity in Wistar rat at 30 mg/kg, ip. It is filed as functional, organism-based. The arrangement: dose 30 mg/kg. Put shortly:
as §4

In series [19] the test system is HEK293. Nature of the series: Displacement of [3H]-Kainate from rat GluK3 A660S mutant transfected in human HEK293 cells at 100 uM by immunoblot analysis. The format is cell-based.
Series [20] relates to Rattus norvegicus. Nature of the series: Antinociceptive activity in Wistar rat nerve injury model assessed as reversal of drop in mechanical withdrawal threshold at 30 mg/kg, ip administered before 1 hr on day 7 of injury relative to control. The format is functional, organism-based. The arrangement: dose 30 mg/kg. The gist of the method:
as §4

Series [21] concerns the target Glutamate receptor ionotropic, kainate 3 (Rattus norvegicus) (UniProt P42264). Nature of the series: Displacement of [3H]-Kainate from wild type rat GluK3 receptor transfected in human HEK293 cells at 300 uM by immunoblot analysis. The format is cell-based.

Chain of Glutamate receptor ionotropic, kainate 3 (Rattus norvegicus) (P42264 whole entry): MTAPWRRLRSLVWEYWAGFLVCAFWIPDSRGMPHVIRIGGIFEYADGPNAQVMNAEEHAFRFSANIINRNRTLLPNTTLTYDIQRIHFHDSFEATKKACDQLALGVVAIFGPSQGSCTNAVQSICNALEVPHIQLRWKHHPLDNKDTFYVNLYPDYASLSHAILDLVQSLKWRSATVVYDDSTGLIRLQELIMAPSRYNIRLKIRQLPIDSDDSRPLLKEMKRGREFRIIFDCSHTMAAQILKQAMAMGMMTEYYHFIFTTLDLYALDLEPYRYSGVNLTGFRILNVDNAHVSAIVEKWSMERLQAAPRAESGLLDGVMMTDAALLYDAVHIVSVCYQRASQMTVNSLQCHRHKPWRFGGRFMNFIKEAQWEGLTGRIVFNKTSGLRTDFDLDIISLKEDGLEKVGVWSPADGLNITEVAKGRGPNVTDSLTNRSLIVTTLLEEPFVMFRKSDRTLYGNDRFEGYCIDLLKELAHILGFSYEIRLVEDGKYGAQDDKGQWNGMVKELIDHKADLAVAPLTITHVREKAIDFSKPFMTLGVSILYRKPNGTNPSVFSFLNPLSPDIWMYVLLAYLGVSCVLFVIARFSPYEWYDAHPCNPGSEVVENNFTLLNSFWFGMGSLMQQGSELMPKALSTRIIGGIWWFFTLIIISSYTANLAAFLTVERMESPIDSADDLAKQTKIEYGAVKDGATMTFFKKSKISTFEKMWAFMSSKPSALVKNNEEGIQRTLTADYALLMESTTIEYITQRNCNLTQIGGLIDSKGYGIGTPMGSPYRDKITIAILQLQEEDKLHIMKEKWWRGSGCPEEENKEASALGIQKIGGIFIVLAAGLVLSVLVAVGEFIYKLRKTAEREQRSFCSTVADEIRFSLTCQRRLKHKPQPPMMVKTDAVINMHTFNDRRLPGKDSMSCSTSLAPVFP
Chain of Glutamate receptor ionotropic, kainate 1 (P39086 whole entry): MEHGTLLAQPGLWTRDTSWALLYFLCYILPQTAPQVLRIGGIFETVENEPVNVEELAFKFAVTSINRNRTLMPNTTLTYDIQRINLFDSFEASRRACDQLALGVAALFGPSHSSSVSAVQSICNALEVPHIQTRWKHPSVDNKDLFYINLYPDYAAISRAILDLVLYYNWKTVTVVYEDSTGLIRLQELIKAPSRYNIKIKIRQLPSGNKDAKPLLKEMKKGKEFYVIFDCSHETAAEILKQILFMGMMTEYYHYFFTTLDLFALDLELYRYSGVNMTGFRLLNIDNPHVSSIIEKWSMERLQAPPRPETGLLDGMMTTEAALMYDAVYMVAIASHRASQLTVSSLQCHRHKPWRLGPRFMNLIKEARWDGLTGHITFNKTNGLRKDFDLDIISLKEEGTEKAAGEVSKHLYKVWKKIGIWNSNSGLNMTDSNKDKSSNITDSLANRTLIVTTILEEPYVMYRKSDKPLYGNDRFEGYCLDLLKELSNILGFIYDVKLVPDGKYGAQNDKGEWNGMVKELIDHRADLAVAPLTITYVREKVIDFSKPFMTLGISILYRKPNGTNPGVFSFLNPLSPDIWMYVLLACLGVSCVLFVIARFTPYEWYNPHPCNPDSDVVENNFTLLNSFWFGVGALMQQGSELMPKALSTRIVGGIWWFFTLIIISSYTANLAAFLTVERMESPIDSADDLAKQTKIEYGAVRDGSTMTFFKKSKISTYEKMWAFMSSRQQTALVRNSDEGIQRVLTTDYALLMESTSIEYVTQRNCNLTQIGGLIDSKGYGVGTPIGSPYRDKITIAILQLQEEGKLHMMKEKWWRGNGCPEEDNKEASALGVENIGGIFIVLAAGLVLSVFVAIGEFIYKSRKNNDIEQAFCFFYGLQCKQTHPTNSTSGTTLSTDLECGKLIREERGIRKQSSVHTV
Chain of Glutamate receptor ionotropic, kainate 2 (Q13002 whole entry): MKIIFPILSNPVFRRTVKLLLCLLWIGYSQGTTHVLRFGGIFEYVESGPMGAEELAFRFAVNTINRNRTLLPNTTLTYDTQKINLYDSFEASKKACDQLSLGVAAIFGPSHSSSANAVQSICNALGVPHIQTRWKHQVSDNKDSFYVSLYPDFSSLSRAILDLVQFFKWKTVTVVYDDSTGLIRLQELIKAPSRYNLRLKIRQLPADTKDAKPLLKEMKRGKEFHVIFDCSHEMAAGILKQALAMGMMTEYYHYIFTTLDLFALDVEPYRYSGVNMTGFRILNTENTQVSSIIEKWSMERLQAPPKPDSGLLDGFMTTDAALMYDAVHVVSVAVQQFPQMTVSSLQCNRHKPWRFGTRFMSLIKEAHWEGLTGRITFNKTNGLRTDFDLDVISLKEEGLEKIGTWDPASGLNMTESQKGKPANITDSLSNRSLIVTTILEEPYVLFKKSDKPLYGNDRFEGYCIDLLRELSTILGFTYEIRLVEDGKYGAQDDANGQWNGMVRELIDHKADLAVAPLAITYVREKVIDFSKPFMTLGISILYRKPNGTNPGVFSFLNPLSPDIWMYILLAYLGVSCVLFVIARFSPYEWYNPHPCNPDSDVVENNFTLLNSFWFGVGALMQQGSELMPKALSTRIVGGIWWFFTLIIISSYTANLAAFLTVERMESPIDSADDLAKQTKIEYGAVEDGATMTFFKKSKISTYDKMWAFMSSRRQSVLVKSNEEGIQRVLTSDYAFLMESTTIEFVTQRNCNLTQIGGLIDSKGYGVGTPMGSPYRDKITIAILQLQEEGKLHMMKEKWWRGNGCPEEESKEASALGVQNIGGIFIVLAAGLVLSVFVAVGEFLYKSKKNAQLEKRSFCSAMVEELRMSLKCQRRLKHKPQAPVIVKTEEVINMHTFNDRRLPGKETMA
Chain of Glutamate NMDA receptor; Grin1/Grin2a (Q00959 whole entry, other chains not shown): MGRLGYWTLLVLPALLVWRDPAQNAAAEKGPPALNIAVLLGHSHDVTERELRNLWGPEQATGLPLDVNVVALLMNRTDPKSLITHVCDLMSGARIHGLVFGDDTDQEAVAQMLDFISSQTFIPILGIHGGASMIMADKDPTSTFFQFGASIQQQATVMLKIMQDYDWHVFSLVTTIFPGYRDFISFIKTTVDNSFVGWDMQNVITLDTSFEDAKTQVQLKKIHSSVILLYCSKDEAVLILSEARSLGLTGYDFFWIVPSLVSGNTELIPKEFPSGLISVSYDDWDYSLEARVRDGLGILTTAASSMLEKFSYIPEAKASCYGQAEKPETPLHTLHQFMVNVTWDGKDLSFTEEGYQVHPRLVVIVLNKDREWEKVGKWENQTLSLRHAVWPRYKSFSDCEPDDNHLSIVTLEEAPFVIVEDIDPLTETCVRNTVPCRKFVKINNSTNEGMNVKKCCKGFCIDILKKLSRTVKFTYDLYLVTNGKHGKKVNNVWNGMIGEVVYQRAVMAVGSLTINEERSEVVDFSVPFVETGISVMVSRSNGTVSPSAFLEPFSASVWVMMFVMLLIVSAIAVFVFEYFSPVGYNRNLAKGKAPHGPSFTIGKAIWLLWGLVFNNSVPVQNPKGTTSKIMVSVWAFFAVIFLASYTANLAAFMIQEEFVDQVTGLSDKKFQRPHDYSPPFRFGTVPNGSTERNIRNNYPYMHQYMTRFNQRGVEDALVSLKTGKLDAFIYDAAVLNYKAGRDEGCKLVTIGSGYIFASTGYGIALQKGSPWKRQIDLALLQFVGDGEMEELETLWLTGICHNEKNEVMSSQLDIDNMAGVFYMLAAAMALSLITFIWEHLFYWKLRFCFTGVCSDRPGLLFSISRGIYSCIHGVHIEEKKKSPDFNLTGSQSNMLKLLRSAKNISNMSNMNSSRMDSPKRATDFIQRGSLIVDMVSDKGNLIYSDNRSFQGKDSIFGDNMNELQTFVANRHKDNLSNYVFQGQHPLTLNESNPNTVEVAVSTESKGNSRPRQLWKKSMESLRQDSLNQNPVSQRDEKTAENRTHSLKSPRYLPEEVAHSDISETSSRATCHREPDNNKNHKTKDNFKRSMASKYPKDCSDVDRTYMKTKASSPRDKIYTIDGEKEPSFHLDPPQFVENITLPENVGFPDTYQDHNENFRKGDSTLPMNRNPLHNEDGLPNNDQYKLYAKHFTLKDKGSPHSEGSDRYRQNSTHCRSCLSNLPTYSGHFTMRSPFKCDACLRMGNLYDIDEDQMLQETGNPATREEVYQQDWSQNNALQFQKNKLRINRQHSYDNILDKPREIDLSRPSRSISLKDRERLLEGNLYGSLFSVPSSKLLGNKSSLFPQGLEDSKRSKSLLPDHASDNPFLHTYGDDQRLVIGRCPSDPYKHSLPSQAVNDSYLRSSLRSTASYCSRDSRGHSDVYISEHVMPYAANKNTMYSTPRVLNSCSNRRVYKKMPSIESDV
Chain of Glutamate receptor ionotropic, kainate 3 (Q13003 whole entry, the tested form may be a part): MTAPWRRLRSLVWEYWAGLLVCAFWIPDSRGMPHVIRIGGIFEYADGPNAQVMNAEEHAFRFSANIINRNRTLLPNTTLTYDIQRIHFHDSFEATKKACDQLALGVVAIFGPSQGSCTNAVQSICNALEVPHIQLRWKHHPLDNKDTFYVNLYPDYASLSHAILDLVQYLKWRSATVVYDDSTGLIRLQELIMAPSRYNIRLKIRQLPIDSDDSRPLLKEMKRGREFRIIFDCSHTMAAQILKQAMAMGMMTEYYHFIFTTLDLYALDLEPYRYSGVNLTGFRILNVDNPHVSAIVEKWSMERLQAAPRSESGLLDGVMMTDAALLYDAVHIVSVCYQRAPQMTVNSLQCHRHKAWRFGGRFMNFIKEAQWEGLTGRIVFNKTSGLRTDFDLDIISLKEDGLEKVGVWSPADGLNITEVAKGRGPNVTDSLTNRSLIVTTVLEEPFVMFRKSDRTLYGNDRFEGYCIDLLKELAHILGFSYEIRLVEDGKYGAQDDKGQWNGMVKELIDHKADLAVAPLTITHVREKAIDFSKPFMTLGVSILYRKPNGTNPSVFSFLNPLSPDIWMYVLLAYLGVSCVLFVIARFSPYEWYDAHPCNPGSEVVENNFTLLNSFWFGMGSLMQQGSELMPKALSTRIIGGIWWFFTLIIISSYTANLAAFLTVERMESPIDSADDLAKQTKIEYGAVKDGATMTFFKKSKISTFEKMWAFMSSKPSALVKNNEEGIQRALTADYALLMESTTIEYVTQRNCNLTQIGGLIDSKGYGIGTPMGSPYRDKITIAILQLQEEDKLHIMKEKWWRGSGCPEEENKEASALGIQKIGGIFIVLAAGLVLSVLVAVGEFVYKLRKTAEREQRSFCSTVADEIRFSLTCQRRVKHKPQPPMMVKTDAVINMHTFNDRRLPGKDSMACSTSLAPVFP

In general, Kb refers to the equilibrium dissociation constant of an antagonist, usually derived from a functional assay. `O=C(O)[C@H]1NCCN(C(=O)c2ccc3cc(-c4ccccc4)ccc3c2)[C@H]1C(=O)O` (relative stereo): the Kb in series [1] is > 100 µM; in series [2], 5.8 µM. Further, the Ki in series [3] is > 100 µM; in series [4], > 100 µM; in series [5], 5.1 µM; in series [6] it was 2400 nM. Also, in series [7], the solubility result is recorded as “Insoluble”.
A word on the inhibition: it is the percentage by which the read-out fell short of the control. Consider `O=C(O)c1ccc(-c2ccc(C(=O)N3CCN[C@H](C(=O)O)[C@@H]3C(=O)O)cc2)cc1` (relative stereo), for which the Kb in series [2] came to 51.5 µM. Also, the inhibition in series [8] and in [9] was < 15% throughout. Also, the Ki in series [3] and in series [5] was > 100 µM throughout. Moreover, in [7], the solubility result was “Insoluble”.
As a reminder, the IC50 is the point on the concentration scale where inhibition reaches its midpoint. `O=C(O)[C@H]1NCCN(C(=O)c2ccc3cc(I)c4ccccc4c3c2)[C@H]1C(=O)O` (relative stereo): in [10], the Ratio IC50 was > 100. The inhibition result in series [11], in series [13], in series [14], in [15], in series [19] and in [21] was “Active” in each case. Also, the IC50 is > 100 µM in series [1], 650 nM in [2] and 81.3 µM in [16]. Besides, the Kb is > 100 µM in series [1] and 4.8 µM in series [2]. Also, the result in series [12], in series [18] and in series [20] was Active. Also, the Ki was found to be 3.8 µM in series [3], 7.4 µM in series [4], 1.9 µM in series [5] and 1000 nM in series [6]. For the same compound, the result in series [17] was inactive.
